Columns and labels:
SK-BR-3 [1] = assay: Cell cycle arrest in human SK-BR-3 cells assessed as accumulation at G1 phase at 0.10 uM after 24 hrs using propidium iodide staining by FACS analysis; assay type: functional
How it was run: (§1)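 SKBR-3 cells in RPMI1640 with 10% heat-inactivated FBS at 37 °C and 5% CO₂ were treated for the stated times. Cells were fixed overnight in 70% EtOH at −20 °C, then stained with propidium iodide buffer (38 mM sodium citrate pH 7.5, 69 µM PI, 120 µg/mL RNase A) for 15 min at room temperature in the dark. Up to 1×10⁴ gated cells were analyzed by flow cytometry, giving percent distribution per phase.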

HCC 2998 = assay: Growth inhibition of human HCC2998 cells after 48 hrs by SRB assay; assay type: functional
NCI-H460 = assay: Growth inhibition of human NCI-H460 cells after 48 hrs by SRB assay; assay type: functional
SK-BR-3 [2] = assay: Cell cycle arrest in human SK-BR-3 cells assessed as accumulation at G2/M phase at 5 uM after 6 hrs using propidium iodide staining by FACS analysis; assay type: functional; how it was run: as §1
SK-BR-3 [3] = assay: Cell cycle arrest in human SK-BR-3 cells assessed as accumulation at G1 phase at 0.10 uM after 12 hrs using propidium iodide staining by FACS analysis; assay type: functional; how it was run: as §1
MDA-MB-435 = assay: Growth inhibition of human MDA-MB-435 cells after 48 hrs by SRB assay; assay type: functional
SK-BR-3 [4] = assay: Cell cycle arrest in human SK-BR-3 cells assessed as accumulation at G2/M phase at 5 uM after 12 hrs using propidium iodide staining by FACS analysis; assay type: functional; how it was run: as §1
SK-BR-3 [5] = assay: Cell cycle arrest in human SK-BR-3 cells assessed as accumulation at G1 phase at 0.50 uM after 18 hrs using propidium iodide staining by FACS analysis; assay type: functional; how it was run: as §1
NCI-H522 = assay: Growth inhibition of human NCI-H522 cells after 48 hrs by SRB assay; assay type: functional
SK-BR-3 [6] = assay: Cell cycle arrest in human SK-BR-3 cells assessed as accumulation at G2/M phase at 0.25 uM after 24 hrs using propidium iodide staining by FACS analysis; assay type: functional; how it was run: as §1
COLO 205 = assay: Growth inhibition of human COLO205 cells after 48 hrs by SRB assay; assay type: functional
SK-BR-3 [7] = assay: Cell cycle arrest in human SK-BR-3 cells assessed as accumulation at Sub-G1 phase at 0.25 uM after 18 hrs using propidium iodide staining by FACS analysis; assay type: functional
CAKI-1 = assay: Growth inhibition of human Caki1 cells after 48 hrs by SRB assay; assay type: functional
SK-BR-3 [8] = assay: Cell cycle arrest in human SK-BR-3 cells assessed as accumulation at G2/M phase at 0.10 uM after 24 hrs using propidium iodide staining by FACS analysis; assay type: functional; how it was run: as §1
SK-BR-3 [9] = assay: Cell cycle arrest in human SK-BR-3 cells assessed as accumulation at S phase at 0.10 uM after 3 hrs using propidium iodide staining by FACS analysis; assay type: functional; how it was run: as §1
Mus musculus = assay: Acute toxicity in nude mouse assessed as body weight loss at 100 to 400 mg/kg administered as single dose measured after 2 weeks; assay type: organism-based; parameters: dose 100-400 mg/kg; conditions: in vivo, 336 h
SK-BR-3 [10] = assay: Cell cycle arrest in human SK-BR-3 cells assessed as accumulation at S phase at 0.10 uM after 18 hrs using propidium iodide staining by FACS analysis; assay type: functional; how it was run: as §1
SK-BR-3 [11] = assay: Cell cycle arrest in human SK-BR-3 cells assessed as accumulation at G1 phase at 0.10 uM after 18 hrs using propidium iodide staining by FACS analysis; assay type: functional; how it was run: as §1
SK-BR-3 [12] = assay: Cell cycle arrest in human SK-BR-3 cells assessed as accumulation at G1 phase at 5 uM after 24 hrs using propidium iodide staining by FACS analysis; assay type: functional; how it was run: as §1
SK-BR-3 [13] = assay: Cell cycle arrest in human SK-BR-3 cells assessed as accumulation at G2/M phase at 0.25 uM after 6 hrs using propidium iodide staining by FACS analysis; assay type: functional; how it was run: as §1
SK-BR-3 [14] = assay: Cell cycle arrest in human SK-BR-3 cells assessed as accumulation at Sub-G1 phase at 5 uM after 24 hrs using propidium iodide staining by FACS analysis; assay type: functional
NCI/ADR-RES = assay: Growth inhibition of human NCI/ADR-RES cells after 48 hrs by SRB assay; assay type: functional
OVCAR-4 = assay: Growth inhibition of human OVCAR4 cells after 48 hrs by SRB assay; assay type: functional
SK-BR-3 [15] = assay: Cell cycle arrest in human SK-BR-3 cells assessed as accumulation at S phase at 0.25 uM after 6 hrs using propidium iodide staining by FACS analysis; assay type: functional
K562 = assay: Growth inhibition of human K562 cells after 48 hrs by SRB assay; assay type: functional
SK-BR-3 [16] = assay: Cell cycle arrest in human SK-BR-3 cells assessed as accumulation at G1 phase at 0.25 uM after 18 hrs using propidium iodide staining by FACS analysis; assay type: functional; how it was run: as §1
[17] = Apparent volume of distribution during terminal phase in Sprague-Dawley rat at 20 mg/kg, ip; assay type: ADME, organism-based; parameters: dose 20 mg/kg, route intraperitoneal; conditions: in vivo, read-out: Vz/F
How it was run: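 Male Sprague–Dawley rats (300–350 g), n=3, fasted overnight with water available, given a single 20 mg/kg i.p. dose in PBS with 0.1% Tween80 and 20% DMSO. Blood drawn into heparinized tubes at 0, 0.25, 0.5, 1, 2, 4, 8 and 24 h. Plasma measured by LC-MS/MS against an internal standard. Parameters from non-compartmental analysis.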

SK-BR-3 [18] = assay: Cell cycle arrest in human SK-BR-3 cells assessed as accumulation at G2/M phase at 0.10 uM after 6 hrs using propidium iodide staining by FACS analysis; assay type: functional; how it was run: as §1
HT-29 = assay: Cytotoxicity against human HT-29 cells after 48 hrs by MTT assay; assay type: functional, cell-based; conditions: HT-29, 48 h
How it was run: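 HT29 cells (ATCC) kept in RPMI1640 with 10% heat-inactivated FBS, L-glutamine and pyruvate at 37 °C, 5% CO2. Cells plated 24 h, then exposed 48 h to graded compound concentrations in DMSO (0.1% final) beside vehicle controls. Incubated 2 h with 0.5 mg/ml MTT, formazan dissolved in DMSO, A570 read. Six replicates; IC50 from viability.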

HL-60(TB) = assay: Growth inhibition of human HL-60(TB) cells after 48 hrs by SRB assay; assay type: functional
How it was run: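 Tested in the 60-cell-line panel of the NCI Developmental Therapeutics Program with 48 h drug exposure. The read-out is cellular protein.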

For `Cc1ccc(C)c(COc2cc(NC(=O)c3ccc4c(c3)OCO4)ccc2N(C)S(C)(=O)=O)c1`, the Activity (SK-BR-3 [1]) was 67.9%, the “growth inhibition (GI)” value (HCC 2998) was “Dose-dependent effect” and the TGI (HCC 2998; HCC 2998, 48 h) was 392 nM. The CC50 (HCC 2998; HCC 2998, 48 h, read-out: LC50 (the source's name)) was 2970 nM, the “growth inhibition (GI)” value (NCI-H460) was “Dose-dependent effect” and the GI50 (NCI-H460; NCI-H460, 48 h) was 184 nM. For the same molecule, the TGI (NCI-H460; NCI-H460, 48 h) was 744 nM, the CC50 (NCI-H460; NCI-H460, 48 h, read-out: LC50 (the source's name)) was > 100000 nM and the Activity (SK-BR-3 [2]) was 17.19%. The Activity (SK-BR-3 [3]) was 73.14%, the “growth inhibition (GI)” value (MDA-MB-435) was “Dose-dependent effect” and the GI50 (MDA-MB-435; MDA-MB-435, 48 h) was 28.5 nM. The TGI (MDA-MB-435; MDA-MB-435, 48 h) was 91.4 nM, the CC50 (MDA-MB-435; MDA-MB-435, 48 h, read-out: LC50 (the source's name)) was > 100000 nM and the Activity (SK-BR-3 [4]) was 20.54%. For the same molecule, the Activity (SK-BR-3 [5]) was 61.19%, the “growth inhibition (GI)” value (NCI-H522) was “Dose-dependent effect” and the GI50 (NCI-H522; NCI-H522, 48 h) was 33.5 nM. The TGI (NCI-H522; NCI-H522, 48 h) was 240 nM, the CC50 (NCI-H522; NCI-H522, 48 h, read-out: LC50 (the source's name)) was > 100000 nM and the Activity (SK-BR-3 [6]) was 22.53%. The “growth inhibition (GI)” value (COLO 205) was “Dose-dependent effect”, the GI50 (COLO 205; COLO 205, 48 h) was 318 nM and the TGI (COLO 205; COLO 205, 48 h) was 1070 nM. The CC50 (COLO 205; COLO 205, 48 h, read-out: LC50 (the source's name)) was > 100000 nM, the Activity (SK-BR-3 [7]) was 8.89% and the “growth inhibition (GI)” value (CAKI-1) was “Dose-dependent effect”. For the same molecule, the TGI (CAKI-1; CAKI-1, 48 h) was > 100000 nM, the CC50 (CAKI-1; CAKI-1, 48 h, read-out: LC50 (the source's name)) was > 100000 nM and the Activity (SK-BR-3 [8]) was 11.23%. For the same molecule, the Activity (SK-BR-3 [9]) was 17.2%, the Activity (Mus musculus) was “Non-toxic” and the Activity (SK-BR-3 [10]) was 8.71%. The Activity (SK-BR-3 [11]) was 75.43%, the Activity (SK-BR-3 [12]) was 31.87% and the Activity (SK-BR-3 [13]) was 9.32%. For the same molecule, the Activity (SK-BR-3 [14]) was 27.62%, the GI50 (NCI/ADR-RES) was 56.2 nM and the TGI (NCI/ADR-RES) was 407 nM. For the same molecule, the “growth inhibition (GI)” value (NCI/ADR-RES) was “Dose-dependent effect”, the CC50 (NCI/ADR-RES; read-out: LC50 (the source's name)) was > 100000 nM and the “growth inhibition (GI)” value (OVCAR-4) was “Dose-dependent effect”. For the same molecule, the TGI (OVCAR-4; OVCAR-4, 48 h) was > 100000 nM, the CC50 (OVCAR-4; OVCAR-4, 48 h, read-out: LC50 (the source's name)) was > 100000 nM and the Activity (SK-BR-3 [15]) was 14.95%. The “growth inhibition (GI)” value (K562) was “Dose-dependent effect”, the GI50 (K562; K562, 48 h) was 40.3 nM and the TGI (K562; K562, 48 h) was > 100000 nM. For the same molecule, the CC50 (K562; K562, 48 h, read-out: LC50 (the source's name)) was > 100000 nM, the Activity (SK-BR-3 [16]) was 73.42% and the Vd/F [17] was 2.16 L/kg. The Activity (SK-BR-3 [18]) was 9.07%, the IC50 (HT-29) was 460 nM and the “growth inhibition (GI)” value (HL-60(TB)) was “Dose-dependent effect”. For the same molecule, the GI50 (HL-60(TB); HL-60, 48 h) was 26.9 nM, the TGI (HL-60(TB); HL-60, 48 h) was 96.7 nM and the CC50 (HL-60(TB); HL-60, 48 h, read-out: LC50 (the source's name)) was > 100000 nM.

Source: ChEMBL document CHEMBL1932938, “From COX-2 inhibitor nimesulide to potent anti-cancer agent: synthesis, in vitro, in vivo and pharmacokinetic evaluation” (Eur J Med Chem, 2012)
